Results from ChEMBL document CHEMBL1128239, “Structure-activity relationships of lactone ring-opened analogs of the antimalarial 1,2,4-trioxane artemisinin” (J Med Chem, 1995).
Values after ≈ are worked out from the molar mass of the structure shown.

Columns and labels:
Plasmodium falciparum [1] = assay: In vitro antimalarial activity against Plasmodium falciparum W-2; type: functional, organism-based
Plasmodium falciparum [2] = assay: In vitro antimalarial activity against Plasmodium falciparum D6; type: functional, organism-based
Mus musculus [3] = assay: In vivo antimalarial activity against Plasmodium berghei. Activity expressed as ED50.; type: functional
How it was run: (§1)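 Mice infected with drug-sensitive N strain of P. berghei; compound given subcutaneously as a single daily dose for 4 days. ED50 and ED90 reported in mg/kg.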

Mus musculus [4] = assay: In vivo antimalarial activity against Plasmodium berghei. Activity expressed as ED90.; type: functional; how it was run: as §1

Structure (SMILES) | IC50 (Plasmodium falciparum [1]) | IC50 (Plasmodium falciparum [2]) | ED50 (Mus musculus [3]) | ED90 (Mus musculus [4])
CO[C@H]1O[C@@]2(C)CC[C@H]3CCC[C@@H](CCOCc4ccc(-c5ccccc5)cc4)[C@]31OO2 | 6 ng/mL (≈ 0.0137 µM) | 6 ng/mL (≈ 0.0137 µM) |  | 
CO[C@H]1O[C@@]2(C)CC[C@H]3CCC[C@@H](CCOCc4cc[n+](C)cc4)[C@]31OO2.[I-] | 85 ng/mL |  |  | 
CO[C@H]1O[C@@]2(C)CC[C@H]3CCC[C@@H](CCOCc4ccc(F)cc4)[C@]31OO2 | 4.5 ng/mL (≈ 0.0118 µM) | 3 ng/mL (≈ 0.00789 µM) | 7.6 mg/kg | 13.5 mg/kg
CO[C@H]1O[C@@]2(C)CC[C@H]3CCC[C@@H](CCOCc4ccccc4)[C@]31OO2 | 3 ng/mL (≈ 0.00828 µM) | 8 ng/mL (≈ 0.0221 µM) |  | 
CO[C@H]1O[C@@]2(C)CC[C@H]3CCC[C@@H](CCOCc4ccccn4)[C@]31OO2 | 7 ng/mL (≈ 0.0193 µM) | 18 ng/mL (≈ 0.0495 µM) |  | 
C[C@H]1[C@H](OC(=O)CCC(=O)[O-])O[C@@H]2O[C@@]3(C)CC[C@H]4[C@H](C)CC[C@@H]1[C@@]24OO3.[Na+] [SODIUM ARESUNATE] |  |  | 1.5 mg/kg | 4.9 mg/kg
CO[C@H]1O[C@@]2(C)CC[C@H]3CCC[C@@H](CCOCc4ccncc4)[C@]31OO2 | 7.5 ng/mL (≈ 0.0206 µM) | 10 ng/mL (≈ 0.0275 µM) |  | 
